Test results taken from ChEMBL document CHEMBL1127424, “7-azetidinylquinolones as antibacterial agents. 2. Synthesis and biological activity of 7-(2,3-disubstituted-1-azetidinyl)-4-oxoquinoline- and -1,8-naphthyridine-3-carboxylic acids. Properties and structure-activity relationships of quinolones with an azetidine moiety” (J Med Chem, 1994).
Values after ≈ are worked out from the molar mass of the structure shown. Values joined by “and” are separate entries in the source; they are usually repeats but may differ in a detail not shown here. Identical values can stand only once.

Assays:
Klebsiella pneumoniae = assay: In vitro minimum inhibitory concentration to inhibit Klebsiella pneumoniae ATCC 10031; type: functional
Method in brief: (§1)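 Serial 2-fold agar dilution in Mueller Hinton medium, run alongside a reference quinolone. Inoculum adjusted to 10⁸ cfu/mL; compound range 0.007–16 μg/mL.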

[1] = AUC (0-4 hr) ug/ml/h; type: ADME, cell-free; set-up: time < 4 hr; concentration or dose not given beside the values; conditions: plasma
Method in brief: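 Mice dosed once orally at 50 mg/kg; blood taken from groups of six mice at 0.5, 1, 2 and 4 h. Serum drug assayed by disk agar diffusion bioassay (Bacillus subtilis ATCC 6633 on Seed Agar, 37 °C, 18 h), giving total activity.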

[2] = HPLC capacity factor (k'); type: ADME
Method in brief: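 Ion-pair reversed-phase HPLC on ODS-2 (10 μm) at 45 °C. Mobile phase: 10 mM sodium heptanesulfonate plus 50 mM KH2PO4 (pH 3.5)–methanol 45:55, 1 mL/min. Samples at 100 μg/mL in DMF, injected in duplicate, UV 280 nm. k' = (tR − t0)/t0.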

[3] = tested on: Staphylococcus epidermidis; assay: In vitro minimum inhibitory concentration for Staphylococcus epidermidis ATCC 155-1; type: functional; method in brief: as §1
Bacillus subtilis = assay: In vitro minimum inhibitory concentration for Bacillus subtilis ATCC 6633; type: functional; method in brief: as §1
Staphylococcus aureus = assay: In vitro minimum inhibitory concentration for Staphylococcus aureus ATCC 25178; type: functional; method in brief: as §1
Pseudomonas aeruginosa = assay: In vitro minimum inhibitory concentration for Pseudomonas aeruginosa ATCC 10145; type: functional; method in brief: as §1
Bacillus cereus = assay: In vitro minimum inhibitory concentration for Bacillus cereus ATCC 11778; type: functional; method in brief: as §1
Morganella morganii = assay: In vitro minimum inhibitory concentration for Morganella morganii ATCC 8019; type: functional; method in brief: as §1
Mus musculus [4] = assay: Evaluation of efficacy on systemic infections Escherichia coli HM-42, after oral administration in mice; type: functional
Method in brief: (§2)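 Single oral dose given immediately after infection, one of four doses per group, chosen from in vitro activity. Survival scored after one week. ED50 (total mg/kg protecting 50%) interpolated from survival rates.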

Mus musculus [5] = assay: Evaluation of efficacy on systemic infections Staphylococcus aureus HS-93, after oral administration in mice; type: functional; method in brief: as §2
Mus musculus [6] = assay: Evaluation of efficacy on systemic infections Pseudomonas aeruginosa HS-116, after oral administration in mice; type: functional; method in brief: as §2
Enterobacter cloacae = assay: In vitro minimum inhibitory concentration for Enterobacter cloacae ATCC 23355; type: functional
Proteus vulgaris = assay: In vitro minimum inhibitory concentration for Proteus vulgaris ATCC 8427; type: functional; method in brief: as §1
[7] = Solubility (buffer pH 7.4); type: physicochemical; conditions: read-out: S
Method in brief: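 Excess solid shaken in 0.05 M phosphate buffer pH 7.4 for 24 h at 25 °C. Suspension filtered through 0.22 μm, discarding the first portion. Filtrate diluted in 0.1 N HCl or 0.1 N NaOH and read by UV at the compound's absorbance maximum.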

Escherichia coli = assay: In vitro minimum inhibitory concentration for Escherichia coli ATCC 10799; type: functional; method in brief: as §1
Enterococcus faecalis = assay: In vitro minimum inhibitory concentration for Streptococcus faecalis ATCC 10541; type: functional; method in brief: as §1
[8] = Dissociation constant (pKa); type: physicochemical; conditions: read-out: pKa2
Method in brief: (§3)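 Spectrophotometric titration at 20 ± 1 °C, 0.1 M ionic strength, pH varied with H2SO4 or NaOH made up in the compound stock. Absorbance followed at compound-specific wavelengths chosen from 200–400 nm scans. pKa1 and pKa2 taken as the inflection points of the two-step absorbance vs pH curve.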

[9] = Measured ionization constant (pKa); type: physicochemical; conditions: read-out: pKa1; method in brief: as §3

MIC (Klebsiella pneumoniae)	AUC [1]	Log k' [2]	MIC [3]	MIC (Bacillus subtilis)	MIC (Staphylococcus aureus)	MIC (Pseudomonas aeruginosa)	MIC (Bacillus cereus)	MIC (Morganella morganii)	MIC (Enterobacter cloacae)	MIC (Proteus vulgaris)	solubility [7]	MIC (Escherichia coli)	MIC (Enterococcus faecalis)	pKa [8]	pKa [9]	Structure (SMILES)	ED50 (Mus musculus [4])	ED50 (Mus musculus [5])	ED50 (Mus musculus [6])
		-0.1606									13.9 µg/mL (≈ 41.8 µM)			8.21	6.38	CC1(N)CN(c2nc3c(cc2F)c(=O)c(C(=O)O)cn3C2CC2)C1			
0.12 µg/mL (≈ 0.274 µM)	32300 ng·h/mL	0.3553	0.06 µg/mL (≈ 0.137 µM)	0.03 µg/mL (≈ 0.0685 µM)	0.12 µg/mL (≈ 0.274 µM)	0.5 µg/mL (≈ 1.14 µM)	0.03 µg/mL (≈ 0.0685 µM)	0.25 µg/mL (≈ 0.571 µM)	0.12 µg/mL (≈ 0.274 µM)	0.25 µg/mL (≈ 0.571 µM)	16.5 µg/mL (≈ 37.7 µM)	0.06 µg/mL (≈ 0.137 µM)	0.25 µg/mL (≈ 0.571 µM)			C[C@H]1[C@H](N)CN1c1c(F)cc2c(=O)c(C(=O)O)cn(-c3ccc(F)cc3F)c2c1Cl	3.6 mg/kg	4.3 mg/kg	86.9 mg/kg
0.06 µg/mL (≈ 0.153 µM)	11800 ng·h/mL	0.025	0.25 µg/mL (≈ 0.639 µM)	0.12 µg/mL (≈ 0.307 µM)	0.25 µg/mL (≈ 0.639 µM)	4 µg/mL (≈ 10.2 µM)	0.25 µg/mL (≈ 0.639 µM)	0.5 µg/mL (≈ 1.28 µM)	1 µg/mL (≈ 2.55 µM)	0.5 µg/mL (≈ 1.28 µM)		0.25 µg/mL (≈ 0.639 µM)	2 µg/mL (≈ 5.11 µM)			CCNC[C@H]1CN(c2c(F)cc3c(=O)c(C(=O)O)cn(C4CC4)c3c2F)[C@@H]1C	4.7 mg/kg	37.5 mg/kg	61 mg/kg
0.015 µg/mL (≈ 0.0372 µM)	30200 ng·h/mL	0.1875	0.12 µg/mL (≈ 0.298 µM)	0.03 µg/mL (≈ 0.0744 µM)	0.12 µg/mL (≈ 0.298 µM)	2 µg/mL (≈ 4.96 µM)	0.25 µg/mL (≈ 0.62 µM)	0.25 µg/mL (≈ 0.62 µM)	0.12 µg/mL (≈ 0.298 µM)	0.5 µg/mL (≈ 1.24 µM)	31 µg/mL (≈ 76.9 µM)	0.12 µg/mL (≈ 0.298 µM)	1 µg/mL (≈ 2.48 µM)			C[C@H]1[C@H](N)CN1c1cc2c(cc1F)c(=O)c(C(=O)O)cn2-c1ccc(F)cc1F [CETEFLOXACIN]	6 mg/kg	8.1 mg/kg	77.9 mg/kg

Second part, the compound before the results:

Structure (SMILES)	MIC (Klebsiella pneumoniae)	AUC [1]	Log k' [2]	MIC [3]	MIC (Bacillus subtilis)	MIC (Staphylococcus aureus)	MIC (Pseudomonas aeruginosa)	MIC (Bacillus cereus)	MIC (Morganella morganii)	MIC (Enterobacter cloacae)	MIC (Proteus vulgaris)	solubility [7]	MIC (Escherichia coli)	MIC (Enterococcus faecalis)	pKa [8]	pKa [9]	ED50 (Mus musculus [4])	ED50 (Mus musculus [5])	ED50 (Mus musculus [6])
C[C@H]1[C@@H](N)CN1c1c(F)cc2c(=O)c(C(=O)O)cn(C3CC3)c2c1F	0.12 µg/mL (≈ 0.344 µM)	9000 ng·h/mL	0.0813	0.12 µg/mL (≈ 0.344 µM)	0.06 µg/mL (≈ 0.172 µM)	0.012 µg/mL (≈ 0.0344 µM)	1 µg/mL (≈ 2.86 µM)	0.12 µg/mL (≈ 0.344 µM)	0.012 µg/mL (≈ 0.0344 µM)	0.06 µg/mL (≈ 0.172 µM)	0.25 µg/mL (≈ 0.716 µM)	23.6 µg/mL (≈ 67.6 µM)	0.12 µg/mL (≈ 0.344 µM)	1 µg/mL (≈ 2.86 µM)			6.2 mg/kg	18.6 mg/kg	123 mg/kg
CNC1(C)CN(c2c(F)cc3c(=O)c(C(=O)O)cn(C4CC4)c3c2F)C1			0.1055									0.5 µg/mL (≈ 1.38 µM)			8.58	6.26			
C[C@H]1[C@H](N)CN1c1c(F)cc2c(=O)c(C(=O)O)cn(-c3ccc(F)cc3)c2c1F	0.12 µg/mL (≈ 0.298 µM)	31400 ng·h/mL	0.1875	0.12 µg/mL (≈ 0.298 µM)	0.12 µg/mL (≈ 0.298 µM)	0.25 µg/mL (≈ 0.62 µM)	2 µg/mL (≈ 4.96 µM)	0.25 µg/mL (≈ 0.62 µM)	0.25 µg/mL (≈ 0.62 µM)	0.12 µg/mL (≈ 0.298 µM)	0.5 µg/mL (≈ 1.24 µM)	11.2 µg/mL (≈ 27.8 µM)	0.12 µg/mL (≈ 0.298 µM)	2 µg/mL (≈ 4.96 µM)			2.5 mg/kg	5.7 mg/kg	54.6 mg/kg
CC1(N)CN(c2cc3c(cc2F)c(=O)c(C(=O)O)cn3C2CC2)C1			-0.1249												8.55	6.58			
CCNC[C@H]1CN(c2cc3c(cc2F)c(=O)c(C(=O)O)cn3C2CC2)[C@@H]1C	0.06 µg/mL (≈ 0.161 µM)	3200 ng·h/mL	-0.0042	0.5 µg/mL (≈ 1.34 µM)	0.06 µg/mL (≈ 0.161 µM)	0.5 µg/mL (≈ 1.34 µM)	4 µg/mL (≈ 10.7 µM)	1 µg/mL (≈ 2.68 µM)	0.5 µg/mL (≈ 1.34 µM)	0.12 µg/mL (≈ 0.321 µM)	1 µg/mL (≈ 2.68 µM)		0.12 µg/mL (≈ 0.321 µM)	4 µg/mL (≈ 10.7 µM)			28.4 mg/kg	60.5 mg/kg	265 mg/kg
CC1(N)CN(c2c(F)cc3c(=O)c(C(=O)O)cn(C4CC4)c3c2F)C1			-0.0177 and 0.0094												8.33	6.23			
CNC1CN(c2cc3c(cc2F)c(=O)c(C(=O)O)cn3C2CC2)C1			0.0215												8.56	6.54			
CN(C)C1(C)CN(c2cc3c(cc2F)c(=O)c(C(=O)O)cn3C2CC2)C1			0.5153												7.9	6.47			
